# ChEMBL document CHEMBL1155286, “Second generation of 2H-benzimidazole 1,3-dioxide derivatives as anti-trypanosomatid agents: synthesis, biological evaluation, and mode of action studies” (Eur J Med Chem, 2009)
# The source made the active and inactive calls. No cut-off for these calls is given here.
# Tested on: Trypanosoma cruzi
# Assay: Antitrypanosomal activity against Trypanosoma cruzi Tulahuen 2 epimastigotes assessed as inhibition of parasite growth after 5 days
# Assay type: functional
# Settings: Trypanosoma cruzi, Tulahuen 2, 120 h; read-out: ID50 (the source's name)
# How it was run: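 Stationary-phase (10-day) Tulahuen 2 epimastigotes inoculated at 1×10^6 cells/mL in BHI-Tryptose + 5% FBS, 28 °C, drug added from DMSO stock (final DMSO ≤0.4%; control 0.4% DMSO). Growth followed as A600; inhibition from day-5 vs day-0 absorbance relative to control. ID50 = concentration reducing absorbance ratio to 50%; three independent experiments.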
row,Structure (SMILES),IC50 [µM]
1,CC1(C)[N+]([O-])=c2ccc(Cl)cc2=[N+]1[O-],10.1
2,COc1ccc2c(c1)=[N+]([O-])C1(CCCC1)[N+]=2[O-],25
3,[O-][N+]1=c2cc(Cl)c(Cl)cc2=[N+]([O-])C12CCCC2,12
4,CC1(C)[N+]([O-])=c2cc(Cl)c(Cl)cc2=[N+]1[O-],14.5
5,O=C(Cn1ccnc1[N+](=O)[O-])NCc1ccccc1 [BENZNIDAZOLE],7.4
6,CC1(Cc2ccc(Cl)cc2)[N+]([O-])=c2ccccc2=[N+]1[O-],40
7,CC1(C)[N+]([O-])=c2ccc(/C=C/c3ccc(Cl)cc3)cc2=[N+]1[O-],8.1
8,CC1(C)[N+]([O-])=c2ccc(/C=C/c3ccc4c(c3)OCO4)cc2=[N+]1[O-],3.1
9,[O-][N+]1=c2ccc(/C=N/O)cc2=[N+]([O-])C12CCCC2,19.8

# Tested on: Trypanosoma cruzi
# Assay: Antitrypanosomal activity against Trypanosoma cruzi CL Brener epimastigotes assessed as parasitic cytotoxicity at 25 uM after 5 days by MTT assay
# Assay type: functional
# Settings: not given
# How it was run: (§1)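 Single 25 μM dose for 5 days on exponential-phase epimastigotes in BHI-Tryptose + 5% FBS, 24-well plates; MTT 0.4 mg/mL, 3 h at 37 °C after PBS wash, formazan in DMSO, OD595. PCyt = [[…] (ODd − ODdm)/(ODc − ODcm)] × 100 with medium-only blanks, compound-in-medium blanks and growth controls; three independent experiments.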
row,Structure (SMILES),Activity [%]
1,CC1(C)[N+]([O-])=c2ccc(/C=N/O)cc2=[N+]1[O-],46.6
2,COc1ccc2c(c1)=[N+]([O-])C1(CCCC1)[N+]=2[O-],62.6
3,[O-][N+]1=c2cc(Cl)c(Cl)cc2=[N+]([O-])C12CCCC2,67.1
4,CC1(C)[N+]([O-])=c2cc(Cl)c(Cl)cc2=[N+]1[O-],88.3
5,[O-][N+]1=c2ccc(/C=N/O)cc2=[N+]([O-])C12CCCC2,65.6

# Tested on: J774
# Assay: Cytotoxicity against mouse J774 cells at 100 uM relative to 5-((hydroxyimino)methyl)-2,2-dimethyl-2H-benzo[d]imidazole 1,3-dioxide
# Assay type: cell-based
# Settings: j774, 100 µM
row,Structure (SMILES),Activity [%]
1,CC1(C)[N+]([O-])=c2ccc(Cl)cc2=[N+]1[O-],1.74
2,COc1ccc2c(c1)=[N+]([O-])C1(CCCC1)[N+]=2[O-],0.89
3,[O-][N+]1=c2cc(Cl)c(Cl)cc2=[N+]([O-])C12CCCC2,1.65
4,CC1(C)[N+]([O-])=c2cc(Cl)c(Cl)cc2=[N+]1[O-],0.87
5,CC1(Cc2ccc(Cl)cc2)[N+]([O-])=c2ccccc2=[N+]1[O-],1.42
6,CC1(C)[N+]([O-])=c2ccc(/C=C/c3ccc(Cl)cc3)cc2=[N+]1[O-],1.48
7,CC1(C)[N+]([O-])=c2ccc(/C=C/c3ccc4c(c3)OCO4)cc2=[N+]1[O-],1.37
8,[O-][N+]1=c2ccc(/C=N/O)cc2=[N+]([O-])C12CCCC2,0.82

# Tested on: Trypanosoma cruzi
# Assay: Antitrypanosomal activity against Trypanosoma cruzi CL Brener epimastigotes after 5 days by MTT assay
# Assay type: functional
# Settings: 120 h, read-out: ID50
# How it was run: (§2)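 Epimastigotes (T. cruzi strains, BHI-Tryptose + 5% FBS, 28 °C) or L. braziliensis LTB300 promastigotes (axenic RPMI + 5% FBS, 28 °C) from exponential culture in 24-well plates; compounds from DMSO stock added for 5 days. Washed in PBS, 0.4 mg/mL MTT at 37 °C for 3 h, formazan dissolved in DMSO, OD595 read. Triplicate per concentration, six growth controls; 1.0–50.0 μM dose-response, ID50 = concentration reducing absorbance ratio to 50%; three independent experiments.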
row,Structure (SMILES),IC50 [µM]
1,CC1(C)[N+]([O-])=c2ccc(/C=N/O)cc2=[N+]1[O-],> 40

# Tested on: Trypanosoma cruzi
# Assay: Antitrypanosomal activity against Trypanosoma cruzi Colombiana assessed as parasitic cytotoxicity at 25 uM after 5 days by MTT assay
# Assay type: functional
# Settings: not given
# How it was run: as §1
row,Structure (SMILES),Activity [%]
1,CC1(C)[N+]([O-])=c2ccc(/C=N/O)cc2=[N+]1[O-],21.7
2,COc1ccc2c(c1)=[N+]([O-])C1(CCCC1)[N+]=2[O-],17.3
3,[O-][N+]1=c2cc(Cl)c(Cl)cc2=[N+]([O-])C12CCCC2,60.9
4,CC1(C)[N+]([O-])=c2cc(Cl)c(Cl)cc2=[N+]1[O-],94.4
5,[O-][N+]1=c2ccc(/C=N/O)cc2=[N+]([O-])C12CCCC2,29

# Tested on: not listed separately
# Assay: Selective index, ratio of ID50 for mouse J774 cells to ID50 for Leishmania braziliensis LTB300
# Settings: not given
row,Structure (SMILES),Ratio
1,CC1(C)[N+]([O-])=c2ccc(/C=N/O)cc2=[N+]1[O-],<1.5
2,COc1ccc2c(c1)=[N+]([O-])C1(CCCC1)[N+]=2[O-],<2
3,[O-][N+]1=c2cc(Cl)c(Cl)cc2=[N+]([O-])C12CCCC2,7.2
4,CC1(C)[N+]([O-])=c2cc(Cl)c(Cl)cc2=[N+]1[O-],9.9
5,[O-][N+]1=c2ccc(/C=N/O)cc2=[N+]([O-])C12CCCC2,4.9

# Tested on: Trypanosoma cruzi
# Assay: Antitrypanosomal activity against Trypanosoma cruzi Y epimastigotes after 5 days by MTT assay
# Assay type: functional
# Settings: 120 h, read-out: ID50
# How it was run: as §2
row,Structure (SMILES),IC50 [µM]
1,CC1(C)[N+]([O-])=c2ccc(/C=N/O)cc2=[N+]1[O-],16.4
2,COc1ccc2c(c1)=[N+]([O-])C1(CCCC1)[N+]=2[O-],4.9
3,[O-][N+]1=c2cc(Cl)c(Cl)cc2=[N+]([O-])C12CCCC2,5.3
4,CC1(C)[N+]([O-])=c2cc(Cl)c(Cl)cc2=[N+]1[O-],9.9
5,[O-][N+]1=c2ccc(/C=N/O)cc2=[N+]([O-])C12CCCC2,5.7

# Tested on: not listed separately
# Assay: Selective index, ratio of ID50 for mouse J774 cells to ID50 for Trypanosoma cruzi Tulahuen 2
# Settings: not given
row,Structure (SMILES),Ratio
1,CC1(C)[N+]([O-])=c2ccc(/C=N/O)cc2=[N+]1[O-],6.2
2,CC1(C)[N+]([O-])=c2ccc(Cl)cc2=[N+]1[O-],3.8
3,COc1ccc2c(c1)=[N+]([O-])C1(CCCC1)[N+]=2[O-],4
4,[O-][N+]1=c2cc(Cl)c(Cl)cc2=[N+]([O-])C12CCCC2,3.3
5,CC1(C)[N+]([O-])=c2cc(Cl)c(Cl)cc2=[N+]1[O-],6.9
6,CC1(Cc2ccc(Cl)cc2)[N+]([O-])=c2ccccc2=[N+]1[O-],1.4
7,CC1(C)[N+]([O-])=c2ccc(/C=C/c3ccc(Cl)cc3)cc2=[N+]1[O-],6.4
8,CC1(C)[N+]([O-])=c2ccc(/C=C/c3ccc4c(c3)OCO4)cc2=[N+]1[O-],18.7
9,[O-][N+]1=c2ccc(/C=N/O)cc2=[N+]([O-])C12CCCC2,6.6

# Tested on: Trypanosoma cruzi
# Assay: Inhibition of Mitochondrial dehydrogenase in Trypanosoma cruzi Y epimastigotes at 20 uM after 30 to 240 mins by MTT dye reduction assay in relative to control
# Settings: not given
# How it was run: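 Y-strain epimastigotes, 10^6 per well in 500 µL, 20 μM compound, 28 °C for 30–240 min with time-matched untreated controls. MTT (50 µL of 5 mg/mL) added for 4 h more, stopped with acidic isopropanol, A570 read; activity expressed as % of untreated parasites.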
row,Structure (SMILES),Activity
1,Cc1c(Sc2ccccc2)[n+]([O-])c2cc(Cl)c(Cl)cc2[n+]1[O-],Active
2,O=C(Cn1ccnc1[N+](=O)[O-])NCc1ccccc1 [BENZNIDAZOLE],Active

# Tested on: not listed separately
# Assay: Cytotoxicity against mouse J774 cells
# Assay type: cell-based
# Settings: read-out: ID50 (the source's name)
row,Structure (SMILES),CC50 [µM]
1,CC1(C)[N+]([O-])=c2ccc(/C=N/O)cc2=[N+]1[O-],77
2,CC1(C)[N+]([O-])=c2ccc(Cl)cc2=[N+]1[O-],38
3,COc1ccc2c(c1)=[N+]([O-])C1(CCCC1)[N+]=2[O-],100
4,[O-][N+]1=c2cc(Cl)c(Cl)cc2=[N+]([O-])C12CCCC2,39
5,CC1(C)[N+]([O-])=c2cc(Cl)c(Cl)cc2=[N+]1[O-],100
6,CC1(Cc2ccc(Cl)cc2)[N+]([O-])=c2ccccc2=[N+]1[O-],55
7,CC1(C)[N+]([O-])=c2ccc(/C=C/c3ccc(Cl)cc3)cc2=[N+]1[O-],52
8,CC1(C)[N+]([O-])=c2ccc(/C=C/c3ccc4c(c3)OCO4)cc2=[N+]1[O-],58
9,[O-][N+]1=c2ccc(/C=N/O)cc2=[N+]([O-])C12CCCC2,130

# Tested on: Leishmania braziliensis
# Assay: Antiparasitic activity against Leishmania braziliensis MHOM/BR/00/LTB300 after 5 days by MTT assay
# Assay type: functional
# Settings: MHOM/BR/00/LTB300, 120 h, read-out: ID50
# How it was run: as §2
row,Structure (SMILES),IC50 [µM]
1,CC1(C)[N+]([O-])=c2ccc(/C=N/O)cc2=[N+]1[O-],> 50
2,COc1ccc2c(c1)=[N+]([O-])C1(CCCC1)[N+]=2[O-],> 50
3,[O-][N+]1=c2cc(Cl)c(Cl)cc2=[N+]([O-])C12CCCC2,5.4
4,CC1(C)[N+]([O-])=c2cc(Cl)c(Cl)cc2=[N+]1[O-],10.1
5,[O-][N+]1=c2ccc(/C=N/O)cc2=[N+]([O-])C12CCCC2,26.7
